Assay results: ChEMBL document CHEMBL1152754, “18F-labeled flavones for in vivo imaging of beta-amyloid plaques in Alzheimer's brains” (Bioorg Med Chem, 2009)
Each block holds one compound with its values, some of them ahead of it. The source made the active and inactive calls. No cut-off for these calls is given here.

Assays:
Bone [1] = assay: Biodistribution in ddY mouse bone at 18.5 kBq, iv after 10 mins; assay type: ADME, organism-based, Bone element; settings: in vivo
Summary of the method: (§1)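 Normal ddY mice (5 weeks old, 22–25 g) received 18.5 kBq of 18F-labeled agent by tail-vein injection in 100 µL saline containing 5 µL ethanol. Killed under isoflurane anesthesia at each time point; organs removed and weighed, radioactivity gamma-counted. Expressed as %ID/g, mean ± SD of 4–5 mice per interval.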

Brain [2] = assay: Biodistribution in ddY mouse brain at 18.5 kBq, iv after 10 mins; assay type: ADME, organism-based; settings: in vivo; summary of the method: as §1
Brain [3] = assay: Biodistribution in ddY mouse brain at 18.5 kBq, iv after 30 mins; assay type: ADME, organism-based; settings: in vivo, 0.5 h; summary of the method: as §1
Bone [4] = assay: Biodistribution in ddY mouse bone at 18.5 kBq, iv after 60 mins; assay type: ADME, organism-based, Bone element; settings: in vivo, 1 h; summary of the method: as §1
Brain [5] = assay: Biodistribution in ddY mouse brain at 18.5 kBq, iv after 2 mins; assay type: ADME, organism-based; settings: in vivo; summary of the method: as §1
Blood [6] = assay: Biodistribution in ddY mouse blood at 18.5 kBq, iv after 2 mins; assay type: ADME, organism-based; settings: in vivo; summary of the method: as §1
Bone [7] = assay: Biodistribution in ddY mouse bone at 18.5 kBq, iv after 30 mins; assay type: ADME, organism-based, Bone element; settings: in vivo, 0.5 h; summary of the method: as §1
Blood [8] = assay: Biodistribution in ddY mouse blood at 18.5 kBq, iv after 30 mins; assay type: ADME, organism-based; settings: in vivo, 0.5 h; summary of the method: as §1
Blood [9] = assay: Biodistribution in ddY mouse blood at 18.5 kBq, iv after 60 mins; assay type: ADME, organism-based; settings: in vivo, 1 h; summary of the method: as §1
Brain [10] = assay: Biodistribution in ddY mouse brain at 18.5 kBq, iv after 60 mins; assay type: ADME, organism-based; settings: in vivo, 1 h; summary of the method: as §1
Bone [11] = assay: Biodistribution in ddY mouse bone at 18.5 kBq, iv after 2 mins; assay type: ADME, organism-based, Bone element; settings: in vivo; summary of the method: as §1
Blood [12] = assay: Biodistribution in ddY mouse blood at 18.5 kBq, iv after 10 mins; assay type: ADME, organism-based; settings: in vivo; summary of the method: as §1
Mus musculus = organism: Mus musculus; assay: Binding affinity to amyloid beta (1 to 42) aggregates in Tg2576 mouse brain at 100 uM by fluorescent staining method; assay type: tissue-based
Summary of the method: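 Tg2576 transgenic mice (female, 20 months old) killed by decapitation under isoflurane; brains frozen in powdered dry ice and cut into 10 µm serial cryosections. Sections incubated with a 100 µM solution of fluorescent ligand in 50% ethanol, washed twice for 3 min in 50% ethanol, imaged by fluorescence microscopy (excitation 450–490 nm). Adjacent sections immunostained with anti-β-amyloid monoclonal antibody, DAB chromogen.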

[13] = Displacement of [125I]DMFV from amyloid beta (1 to 42) aggregates
Summary of the method: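 Aβ(1-42) aggregated at 0.25 mg/mL in 10 mM sodium phosphate with 1 mM EDTA, pH 7.4, 37 °C for 42 h. Competition: 0.02 nM [125I]DMFV, test compound at 0.2 pM–400 µM, and aggregates in 10% EtOH, incubated 3 h at room temperature. Bound ligand collected on GF/B filters and gamma-counted. IC50 taken from displacement curves; Ki by Cheng-Prusoff using DMFV Kd 12.3 nM.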

SMILES: CN(C)c1ccc(-c2cc(=O)c3cc(F)ccc3o2)cc1
Ki [13]: 73.9 nM

SMILES: CNc1ccc(-c2cc(=O)c3cc(OCCOCCOCCF)ccc3o2)cc1
Ki [13]: 45.1 nM

SMILES: Nc1ccc(-c2cc(=O)c3cc(OCCF)ccc3o2)cc1
Ki [13]: 234 nM

SMILES: CNc1ccc(-c2cc(=O)c3cc(OCCOCCF)ccc3o2)cc1
Ki [13]: 54.5 nM

SMILES: Nc1ccc(-c2cc(=O)c3cc(F)ccc3o2)cc1
Ki [13]: 260 nM

SMILES: Nc1ccc(-c2cc(=O)c3cc(OCCOCCOCCF)ccc3o2)cc1
Ki [13]: 234 nM

SMILES: CNc1ccc(-c2cc(=O)c3cc(F)ccc3o2)cc1
Ki [13]: 110 nM

SMILES: Nc1ccc(-c2cc(=O)c3cc(OCCOCCF)ccc3o2)cc1
Ki [13]: 321 nM

SMILES: CNc1ccc(-c2cc(=O)c3cc(OCCF)ccc3o2)cc1
Ki [13]: 99 nM

The remaining lines, values ahead:

Drug uptake (Bone [1]): 2.83 % ID/g | Drug uptake (Brain [2]): 3.62 % ID/g | Drug uptake (Brain [3]): 1.89 % ID/g | Drug uptake (Bone [4]): 6.21 % ID/g | Drug uptake (Brain [5]): 4.17 % ID/g | Drug uptake (Blood [6]): 2.8 % ID/g | Drug uptake (Bone [7]): 4.51 % ID/g | Drug uptake (Blood [8]): 2.53 % ID/g | Drug uptake (Blood [9]): 3.25 % ID/g | Drug uptake (Brain [10]): 2.19 % ID/g | Drug uptake (Bone [11]): 2.02 % ID/g | Drug uptake (Blood [12]): 2.71 % ID/g
SMILES: CN(C)c1ccc(-c2cc(=O)c3cc(OCC[18F])ccc3o2)cc1

Activity (Mus musculus): Active | Ki [13]: 14.4 nM
SMILES: CN(C)c1ccc(-c2cc(=O)c3cc(OCCOCCF)ccc3o2)cc1

Activity (Mus musculus): Active | Ki [13]: 19.3 nM
SMILES: CN(C)c1ccc(-c2cc(=O)c3cc(OCCOCCOCCF)ccc3o2)cc1

Drug uptake (Bone [1]): 2.38 % ID/g | Drug uptake (Brain [2]): 2.23 % ID/g | Drug uptake (Brain [3]): 1.31 % ID/g | Drug uptake (Bone [4]): 5.21 % ID/g | Drug uptake (Brain [5]): 2.89 % ID/g | Drug uptake (Blood [6]): 2.35 % ID/g | Drug uptake (Bone [7]): 4.06 % ID/g | Drug uptake (Blood [8]): 1.4 % ID/g | Drug uptake (Blood [9]): 1.88 % ID/g | Drug uptake (Brain [10]): 1.37 % ID/g | Drug uptake (Bone [11]): 1.53 % ID/g | Drug uptake (Blood [12]): 1.5 % ID/g
SMILES: CN(C)c1ccc(-c2cc(=O)c3cc(OCCOCCOCC[18F])ccc3o2)cc1

Activity (Mus musculus): Active | Ki [13]: 5.3 nM
SMILES: CN(C)c1ccc(-c2cc(=O)c3cc(OCCF)ccc3o2)cc1

Drug uptake (Bone [1]): 1.65 % ID/g | Drug uptake (Brain [2]): 2.75 % ID/g | Drug uptake (Brain [3]): 2 % ID/g | Drug uptake (Bone [4]): 3.74 % ID/g | Drug uptake (Brain [5]): 3.54 % ID/g | Drug uptake (Blood [6]): 2.09 % ID/g | Drug uptake (Bone [7]): 2.42 % ID/g | Drug uptake (Blood [8]): 2.5 % ID/g | Drug uptake (Blood [9]): 2.94 % ID/g | Drug uptake (Brain [10]): 2.13 % ID/g | Drug uptake (Bone [11]): 1.13 % ID/g | Drug uptake (Blood [12]): 2.3 % ID/g
SMILES: CN(C)c1ccc(-c2cc(=O)c3cc(OCCOCC[18F])ccc3o2)cc1
